Measurements from ChEMBL document CHEMBL1146206, “Synthesis, cytotoxicity, and antiviral activities of new neolignans related to honokiol and magnolol” (Bioorg Med Chem Lett, 2007).
Activity calls are given as the source filed them. No cut-off for these calls is given here.

Columns and labels:
[1] = tested on: CCRF-CEM; experiment: Cytotoxicity against human CEM cells; type: cell-based
[2] = Cytotoxicity against human PBM cells; type: cell-based; details: PBMC
[3] = tested on: SVR; experiment: Antiproliferative activity against mouse SVR cells at 10 ug/mL after 72 hrs; type: functional
How it was run: (§1)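 Immortalized endothelial SVR cells were seeded at 10^4 per well in 24-well dishes. The next day, the medium was replaced with fresh medium containing compound or controls. Cells were incubated for 72 h at 37 °C. Cell number was counted in triplicate with a Coulter counter, and results were expressed as percent inhibition of proliferation.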

[4] = tested on: Vero; experiment: Cytotoxicity against Vero cells; type: cell-based; details: Chlorocebus sabaeus
[5] = tested on: Human immunodeficiency virus 1; experiment: Antiviral activity against HIV1 in human PBM cells; type: functional, organism-based; details: Human immunodeficiency virus 1, PBMC
[6] = tested on: SVR; experiment: Antiproliferative activity against mouse SVR cells at 15 ug/mL after 72 hrs; type: functional; how it was run: as §1
[7] = tested on: SVR; experiment: Inhibition of tumor growth in SVR cells bearing mouse up to 100 mg/kg, ip after 30 days; type: functional, organism-based; design: dose 100 mg/kg
How it was run: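 Nude male mice, 6 weeks old, were inoculated in the flank with SVR cells. Once tumors were visible, about 1 week after inoculation, mice received 3 mg/day intraperitoneally or vehicle control. Treatment ran up to 100 mg/kg for 30 days. Tumor growth and toxicity were compared against vehicle-treated mice.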

Row | Compound | IC50 [1] [µM] | IC50 [2] [µM] | inhibition at 10 µg/mL [3] [%] | IC50 [4] [µM] | EC50 [5] [µM] | EC90 [5] [µM] | inhibition at 15 µg/mL [6] [%] | Activity [7]
1 | C=CCc1cccc(-c2cccc(CC=C)c2O)c1O | 10.4 | 45.9 | 41 | 19.8 | 34.8 | 63 | 57 | 
2 | C=CCc1ccc(O)c(-c2ccc(O)c(CC=C)c2)c1 [HONOKIOL] | 10.9 | 16.1 | 60 | 22.5 | 3.3 |  | 85 | 
3 | C=CCc1cc(-c2cccc(CC=C)c2O)ccc1O | 17.9 | 36.7 | 74 | 11.4 | 23.4 | 81 | 81 | 
4 | C=CCc1cc(C(=C(Cl)Cl)c2ccc(O)c(CC=C)c2)ccc1O | 17.1 | 43.6 | 54 | 12.1 | 14.3 | 48.8 | 76 | 
5 | C=CCc1cc(C2(c3ccc(O)c(CC=C)c3)CCCCC2)ccc1O | 11 | 55.4 | 63 | 12.5 | 36.5 | 67.2 | 79 | 
6 | C=CCc1cc(-c2ncc(O)cn2)ccc1O | > 100 | 31.9 | 4.4 | > 100 | > 100 | > 100 | 10 | 
7 | C=CCc1cc(C(C)(C)c2ccc(O)c(CC=C)c2)ccc1O | 5.8 | > 100 | 33 | 13 | 4.1 | 47.3 | 57 | 
8 | C=CCc1cc(-c2ccc(O)c(CC=C)c2)ccc1O | 23 | > 100 | 45 | 83.2 | 19.4 |  | 56 | 
9 | C=CCc1cc(Cc2ccc(O)c(CC=C)c2)ccc1O | 15.1 | 33.7 | 75 | 1.9 | 13.6 | 35.1 | 74 | 
10 | C=CCc1ccc(O)c(-c2cc(CC=C)ccc2O)c1 [MAGNOLOL] | 99.5 | 38.6 | 60 | 50.6 | 69.3 | > 100 | 77 | 
11 | C=CCc1cc(C(c2ccc(O)c(CC=C)c2)c2ccccn2)ccc1O | 16.5 | 16.8 | 25 | 14.8 | 35 | 67.2 | 46 | 
12 | C=CCc1cc(/C(CC)=C(\CC)c2ccc(O)c(CC=C)c2)ccc1O | 3.4 | > 100 | 68 | 3.7 | 9.5 | 30.9 | 89 | inactive
